Compounds with a hit are over-represented: about 1.9% of the library has one in this group of screens.
PLCb3 inh = inhibitors of human phospholipase C beta3. inhibition, % at 12.2 µM. Purified PLC-beta3, fluorogenic substrate, fluorescence. AID 720704. 0.18% of 370,000 active. Q01970;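 also: 0% = median of compound wells on plate and 100% = full blocker control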
PLCg1 inh = inhibitors of human phospholipase C gamma1. P19174. AID 720700. inhibition, % at 12.2 µM. purified PLC-gamma1, fluorogenic substrate, fluorescence. 0.84% of 370,000 active; in the data active = inhibition above about 9.5%
ASAP1 GAP inh = ASAP1 ArfGAP inhibition; Q9ULH1; ASAP1-stimulated ARF1 GTP hydrolysis, GDP FP detection; inhibition, % at 16.5 µM; 0.19% of 360,000 active; in the data active = inhibition above about 25%;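 also: 0% = vehicle with enzyme and substrate and 100% = no enzyme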
Target sequence (Q9ULH1 325-724 limits assumed): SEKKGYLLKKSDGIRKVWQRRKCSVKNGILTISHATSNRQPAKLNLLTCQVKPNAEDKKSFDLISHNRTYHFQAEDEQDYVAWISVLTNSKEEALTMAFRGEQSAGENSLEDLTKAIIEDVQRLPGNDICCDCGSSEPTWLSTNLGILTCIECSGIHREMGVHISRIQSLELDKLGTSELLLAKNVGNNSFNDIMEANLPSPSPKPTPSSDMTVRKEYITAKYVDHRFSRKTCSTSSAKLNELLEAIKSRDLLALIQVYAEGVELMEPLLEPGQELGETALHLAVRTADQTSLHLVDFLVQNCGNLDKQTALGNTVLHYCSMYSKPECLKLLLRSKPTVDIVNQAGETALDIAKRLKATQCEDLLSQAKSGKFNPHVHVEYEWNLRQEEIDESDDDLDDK
ARFGAP1 inhibitor = inhibitors of rat ARFGAP1; Q62848; 0.26% of 360,000 active; inhibition, % at 16.5 µM; Arfgap1-stimulated ARF1 GTP hydrolysis, GDP FP detection;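 active = inhibition above a per-plate limit, mean inhibition of low control wells plus 3 SD, cut at about 25% in these data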;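 also: 0% = DMSO wells with enzyme and 100% = wells lacking Arfgap1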
Target sequence (Q62848 1-136 limits assumed): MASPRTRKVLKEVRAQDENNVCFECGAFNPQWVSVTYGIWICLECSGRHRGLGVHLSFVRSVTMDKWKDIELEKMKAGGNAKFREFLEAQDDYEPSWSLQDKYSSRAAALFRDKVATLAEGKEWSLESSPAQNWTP
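System: truncated rat Arfgap1 GAP domain / Benchmarks: high control wells lacking Arfgap1, low control full reaction with DMSO / Times: compound-enzyme preincubation 20 min, reaction 120 min, detection 60 min, 25 °C / Repeats: one replicate per compound / Also added: human ARF1(Δ1-17)-GTP substrate / Measured by: Tracer-displacement fluorescence polarization with EDTA stop, 620/688 nm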
sPLA2-III inh = Inhibits HGIII-sPLA2 liposome hydrolysis, primary screen; Q9NZ20; QFRET BODIPY PC-A2 liposome hydrolysis, fluorescence; inhibition, % at 12.2 µM; 0.56% of 370,000 active;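 active = inhibition above mean plus 3 SD of compounds lying within the high and low control bounds, cut at about 19% in these data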;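 also: 0% = median of test compound wells and 100% = no enzyme DMSO wells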
PLCg1 ctr = inhibits human PLC-gamma1 in PLC-beta3 counter-screen | shares compounds with PLCg1 inh | purified PLC-gamma1, fluorogenic substrate, fluorescence | inhibition, % at 12.3 µM | 3.1% of 3,300 active; in the data active = inhibition above about 9.5%
PLCb3 confirm = human PLC-beta3 inhibition, confirmation | shares compounds with PLCg1 inh | purified PLC-beta3, fluorogenic substrate fluorescence | inhibition, % at 12.3 µM | 1% of 3,300 active
An asterisk follows results filed as active; nt = no result given. Rule as the data show it, unless noted: active = inhibition above about 11%; inactive = the rest.

SMILES	PLCb3 inh	PLCg1 inh	ASAP1 GAP inh	ARFGAP1 inhibitor	sPLA2-III inh	PLCg1 ctr	PLCb3 confirm
CCN(C[C@H]1[C@@H](c2ccc(C3=CCCC3)cc2)[C@H](CO)N1c1nc(C)c(C)s1)S(=O)(=O)c1ccccc1[N+](=O)[O-]	-4	2	nt	nt	6	nt	nt
O=C1CCC[C@H]2C[C@H](NCc3cccc(F)c3)CC[C@]23CCCN13	0	3	nt	nt	12	nt	nt
COc1ccc(C(=O)NC(C(=O)NCC2CCCO2)C(C)C)cc1 (stereo not given)	5	10*	-5	-3	9	-3	-3
CCCCn1c(N)c(N(CC(C)C)C(=O)C2CC(=O)N(Cc3ccccc3)C2)c(=O)[nH]c1=O (stereo not given)	-11	4	6	-3	13	nt	nt
CCOC(=O)CNC(=O)C1(NC(=O)CNC(=O)OCc2ccccc2)CCCC1	3	10*	-9	7	0	-6	-6
O=C(CC1C=CCC1)OCCN1CCN(C2CN(Cc3cn(Cc4ccccc4Cl)nn3)S(=O)(=O)C2)CC1 (stereo not given)	5	0	nt	nt	1	nt	nt
C=CCn1c(-c2ccccc2OC)n[nH]c1=S	3	3	-4	-8	2	nt	nt
O=C(CCc1nc(-c2ccccc2F)no1)NCCc1ccc(F)cc1	0	-1	nt	nt	-4	nt	nt
CC(=O)Nc1c([N+](=O)[O-])cc2[nH]c(=O)[nH]c2c1[N+](=O)[O-]	12*	12*	-9	-2	9	-7	0
CCCS(=O)(=O)NC(=O)C1(C)CCN(C(=O)c2cc(C)n(C(C)(C)C)n2)C1 (stereo not given)	2	0	-6	-15	12	nt	nt
CCCCC(=O)Nc1ccc(C(=O)c2ccccc2)cc1	-6	0	1	-3	-5	nt	nt
COC(=O)[C@]12C[C@H](CC(=O)NCCCN3CCCC3=O)C(=O)N(Cc3ccc4c(c3)OCO4)C1=C[C@H](C(C)(C)C)O[C@@H]2C	0	-1	7	2	-2	nt	nt
CCOC(=O)Nc1cc(=O)c([N+](=O)[O-])c(N)[nH]1	13*	4	1	1	1	-3	3
COc1ccc(OC)c(NC(=O)NCCc2c[nH]c3ccccc23)c1	-1	12*	5	1	-60	-6	-4
O=c1c(O)cccc2cc(O)c(O)c(O)c12	5	46*	0	-4	-9	30*	1
Cc1ccc(C(=O)c2cn[nH]c2-c2ccccc2O)cc1	5	14*	3	6	-56	-6	-4
CN(CCc1ccccn1)C(=O)Cn1nc(-c2ccccc2)ccc1=O	-2	-2	nt	nt	13	nt	nt
CCCOC(=O)c1ccc(Oc2cn[nH]c2-c2ccc(O)cc2O)cc1	-8	0	-9	0	-56	nt	nt
O=C(CSc1nnc(Cc2ccccc2)n1-c1cccc(Cl)c1)NNC(=O)Cc1ccccc1	9	10*	-12	-14	-14	-9	-4
Cc1ccccc1NS(=O)(=O)c1ccc2c(c1)CCC(=O)N2	5	13*	-13	13	1	-5	-3
O=C1NC(=S)S/C1=C\c1cc(Cl)ccc1Cl	3	11*	-20	-14	-16	-4	-6
CCOC(=O)CSc1cc(=O)n(CC)c2ccccc12	2	10*	21	5	8	-8	-7
COC(=O)[C@]12C[C@H](CC(=O)NCCCCc3ccccc3)C(=O)N(Cc3ccc(Cl)cc3Cl)C1=C[C@H](COCc1ccccc1)O[C@@H]2C	1	-1	nt	nt	-19	nt	nt
CCn1c(NCc2ccccc2NS(=O)(=O)c2ccc(C)cc2)nc2ccccc21	12*	9	1	8	-11	0	0
COC(=O)c1nnn(CC(=O)Nc2cc(Cl)ccc2C)c1C(=O)OC	-3	-6	2	7	-1	nt	nt
SMILES	PLCb3 inh	PLCg1 inh	ASAP1 GAP inh	ARFGAP1 inhibitor	sPLA2-III inh	PLCg1 ctr	PLCb3 confirm
COc1ccc([C@H]2CC(=O)C=C(/C=C/c3ccccc3)C2)cc1OC	16*	11*	13	3	-9	-3	-3
O=C(NCc1cccs1)C1CCN(S(=O)(=O)c2ccc([N+](=O)[O-])cc2)CC1	4	0	nt	nt	4	nt	nt
CCN(CC)S(=O)(=O)c1ccc(F)cc1	7	11*	6	-14	2	4	3
CC(C)(C)OC(=O)n1ccc2ccc(-c3ccc4cc[nH]c4c3)cc21	-45	-25	nt	nt	-45	nt	nt
CC1(C)c2ccccc2-c2nc3ccccc3cc2C1O (stereo not given)	-2	11*	-10	4	-8	-9	-10
CCCCC(=O)Nc1ccc(C)c(O)c1	11*	9.6*	-8	4	4	1	2
COc1ccc(-n2c(COc3ccccc3)nnc2SCC(=O)Nc2ccc(OCc3ccccc3)cc2)cc1	0	9.6*	nt	nt	4	5	-9
CCOc1cc(C(=O)N2CCC(CC3CC(c4ccc(Cl)cc4)=NO3)(C(=O)NCC3CCCCC3)CC2)cc(OCC)c1OCC (stereo not given)	11*	4	-15	-1	-6	-1	-2
O=C(CSc1nnc(-c2ccccc2F)n1C1CCCCC1)N1CCCC1	6	6	-2	-4	5	nt	nt
CCOc1cc(C(c2c(C)[nH][nH]c2=O)c2c(C)[nH][nH]c2=O)ccc1OCc1ccc([N+](=O)[O-])cc1	0	3	15	11	-62	nt	nt
Cc1ccnc(NC(=O)C23CC4CC(CC(C4)C2)C3)c1	11*	8	14	-2	1	-2	-2
CCCCNC(=O)C[C@H]1C[C@@]2(C(=O)OC)C(=C[C@H](C3CCCC3)O[C@@H]2C)N(Cc2cccc3ccccc23)C1=O	5	6	nt	nt	-11	nt	nt
CCc1ccc(OCCOCC(O)CN(CCO)CCO)cc1 (stereo not given)	11*	4	-1	6	7	-10	-5
CN(Cc1ccccc1)C(=O)c1ccc2sc([C@H]3C[C@H](O)[C@@H](CO)O3)nc2c1	-1	2	14	-1	12	nt	nt
COc1ccccc1-c1cc(N)n(S(=O)(=O)c2cccc3nsnc23)n1	3	12*	3	-5	4	-2	2
C[C@@H]1CCCCO[C@@H](CN(C)S(=O)(=O)c2ccccc2)[C@@H](C)CN([C@H](C)CO)C(=O)c2cc(NS(=O)(=O)c3ccc(F)cc3)ccc2O1	8	17*	6	6	-39	-2	-6
O=C(NCc1cccnc1)c1ccc(NC(=O)c2ccc([N+](=O)[O-])cc2)cc1	-1	13*	6	8	2	-2	-1
CCCCOc1cccc(C(=O)Nc2ccc(NC(=O)c3cccs3)cc2)c1	6	9.6*	-4	-5	7	-119	-118
COc1ccc(CNC(=O)O[C@H]2CC[C@@]34CCCN3C(=O)CCC[C@H]4[C@H]2C)cc1	6	4	nt	nt	2	nt	nt
O=C(CSc1nc2c(c(C(F)(F)F)n1)CCc1ccccc1-2)NCc1ccc(F)cc1	13*	13*	-1	1	6	-8	-2
COC(=O)[C@]12CCCCC=C1N(Cc1ccc(OC)cc1)C(=O)[C@@H]2CC(=O)N1CCCC1	1	1	nt	nt	5	nt	nt

Source: PubChem
